Experimental data reported in ChEMBL document CHEMBL1124567, “2,4-Diamino-5-benzylpyrimidines and analogues as antibacterial agents. 11. Quinolylmethyl analogues with basic substituents conveying specificity” (J Med Chem, 1989).
Values after ≈ are worked out from the molar mass of the structure shown.

Assays:
[1] = Dissociation constant of compound at 25 degree C; assay type: physicochemical
Vibrio cholerae = assay: Comparative in vitro antibacterial activity of compound with trimethoprim against Vibrio cholerae ATCC 14035; assay type: functional
Method in brief: (§1)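 In vitro activity given as a ratio to trimethoprim, which is tested alongside; values above 1 mean lower activity than trimethoprim. Compounds were tested in serial 1:3 dilutions, and a difference of ±one dilution is treated as not significant.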

Streptococcus agalactiae = assay: Comparative in vitro antibacterial activity of compound with trimethoprim against Streptococcus agalactiae CN1143; assay type: functional
Method in brief: (§2)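 Activity is expressed relative to trimethoprim as the reference, with values above 1 meaning lower activity than the reference. Dilutions were threefold (1:3), and a difference of ± one dilution was not treated as significant.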

Citrobacter freundii = assay: Comparative in vitro antibacterial activity of compound with trimethoprim against Citrobacter freundii 2200/77; assay type: functional; method in brief: as §2
Serratia marcescens = assay: Comparative in vitro antibacterial activity of compound with trimethoprim against Serratia marcescens CN2398; assay type: functional; method in brief: as §2
Klebsiella pneumoniae = assay: Comparative in vitro antibacterial activity of compound with trimethoprim against Klebsiella pneumoniae CN3632; assay type: functional; method in brief: as §2
[2] = test system: Bordetella bronchiseptica; assay: Comparative in vitro antibacterial activity of compound with trimethoprim against Bordetella bronchiseptica CN385; assay type: functional; method in brief: as §2
Pasteurella multocida = assay: Comparative in vitro antibacterial activity of compound with trimethoprim against Pasteurella multocida ATCC 6587; assay type: functional; method in brief: as §2
Escherichia coli = assay: Comparative in vitro antibacterial activity of compound with trimethoprim against Escherichia coli CN314; assay type: functional; method in brief: as §2
[3] = test system: Mycolicibacterium smegmatis; assay: Comparative in vitro antibacterial activity of compound with trimethoprim against Mycobacterium smegmatis S 3254; assay type: functional; method in brief: as §2
Klebsiella aerogenes = assay: Comparative in vitro antibacterial activity of compound with trimethoprim against Enterobacter aerogenes 2200/86; assay type: functional; method in brief: as §2
Enterococcus faecalis = assay: Comparative in vitro antibacterial activity of compound with trimethoprim against Streptococcus faecalis CN478; assay type: functional; method in brief: as §2
Salmonella typhimurium = assay: Comparative in vitro antibacterial activity of compound with trimethoprim against Salmonella Typhimurium S 8587; assay type: functional, Salmonella enterica subsp. enterica serovar Typhimurium; details: Salmonella enterica; method in brief: as §2
Streptococcus pyogenes = assay: Comparative in vitro antibacterial activity of compound with trimethoprim against Streptococcus pyogenes CN10; assay type: functional; method in brief: as §2
[4] = Comparative in vitro antibacterial activity of compound with trimethoprim against Salmonella typhi CN512; assay type: functional, salmonella typhosa; method in brief: as §1
Proteus mirabilis = assay: Comparative in vitro antibacterial activity of compound with trimethoprim against Proteus mirabilis S2409; assay type: functional; method in brief: as §2
Shigella flexneri = assay: Comparative in vitro antibacterial activity of compound with trimethoprim against Shigella flexneri CN6007; assay type: functional; method in brief: as §2
Staphylococcus aureus = assay: Comparative in vitro antibacterial activity of compound with trimethoprim against Staphylococcus aureus CN491; assay type: functional; method in brief: as §2
Proteus vulgaris = assay: Comparative in vitro antibacterial activity of compound with trimethoprim against Proteus vulgaris CN329; assay type: functional; method in brief: as §2
Dihydrofolate reductase = molecular target: T1, Dihydrofolate reductase (Rattus norvegicus, UniProt Q920D2); assay: Inhibitory activity against Dihydrofolate reductase in rat liver; assay type: tissue-based; details: read-out: I50
T1 sequence (Q920D2 whole entry): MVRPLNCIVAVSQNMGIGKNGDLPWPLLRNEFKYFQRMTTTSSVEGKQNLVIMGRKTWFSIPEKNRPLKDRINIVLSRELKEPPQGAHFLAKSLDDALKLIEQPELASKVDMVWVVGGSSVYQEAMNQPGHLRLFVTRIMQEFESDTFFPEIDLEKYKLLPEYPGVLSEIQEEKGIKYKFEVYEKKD

[5] = Dissociation constent of compound at 20 degree C; assay type: ADME

Row | SMILES | pKa [1] | MIC (Vibrio cholerae) [mg/L] | MIC (Streptococcus agalactiae) [mg/L] | MIC (Citrobacter freundii) [mg/L] | MIC (Serratia marcescens) [mg/L] | MIC (Klebsiella pneumoniae) [mg/L] | MIC [2] [mg/L] | MIC (Pasteurella multocida) [mg/L] | MIC (Escherichia coli) [mg/L] | MIC [3] [mg/L] | MIC (Klebsiella aerogenes) [mg/L] | MIC (Enterococcus faecalis) [mg/L] | MIC (Salmonella typhimurium) [mg/L] | MIC (Streptococcus pyogenes) [mg/L] | MIC [4] [mg/L] | MIC (Proteus mirabilis) [mg/L] | MIC (Shigella flexneri) [mg/L] | MIC (Staphylococcus aureus) [mg/L] | MIC (Proteus vulgaris) [mg/L] | IC50 (Dihydrofolate reductase) [µM] | also measured
1 | COc1ccc2ccccc2n1 | 3.16 |  |  |  |  |  |  |  |  |  |  |  |  |  |  |  |  |  |  |  | 
2 | Cc1cc(N(C)C)nc2ccc(Cc3cnc(N)nc3N)cc12 |  | 1 (≈ 3.24 µM) | 10 (≈ 32.4 µM) | 10 (≈ 32.4 µM) | 3 (≈ 9.73 µM) | 10 (≈ 32.4 µM) | 10 (≈ 32.4 µM) | 1 (≈ 3.24 µM) | 3 (≈ 9.73 µM) | 1 (≈ 3.24 µM) | 3 (≈ 9.73 µM) | 3 (≈ 9.73 µM) | 10 (≈ 32.4 µM) | 10 (≈ 32.4 µM) | 10 (≈ 32.4 µM) | 3 (≈ 9.73 µM) | 10 (≈ 32.4 µM) | 3 (≈ 9.73 µM) | 3 (≈ 9.73 µM) |  | 
3 | COc1cc(C)c2ccc(Cc3cnc(N)nc3N)cc2n1 |  | 3 (≈ 10.2 µM) | 3 (≈ 10.2 µM) | 100 (≈ 339 µM) | > 100 | 100 (≈ 339 µM) | > 100 | 10 (≈ 33.9 µM) | 300 (≈ 1020 µM) | 3 (≈ 10.2 µM) | 300 (≈ 1020 µM) | 3 (≈ 10.2 µM) | 100 (≈ 339 µM) | 3 (≈ 10.2 µM) | 1000 (≈ 3390 µM) | 30 (≈ 102 µM) | 300 (≈ 1020 µM) | 10 (≈ 33.9 µM) | 30 (≈ 102 µM) | 4.5 | 
4 | CCCCCc1cc(OC)c2cc(Cc3cnc(N)nc3N)cc(OC)c2n1 |  | 3 (≈ 7.86 µM) | 0.3 (≈ 0.786 µM) | 10 (≈ 26.2 µM) | 30 (≈ 78.6 µM) | 30 (≈ 78.6 µM) | 10 (≈ 26.2 µM) | 10 (≈ 26.2 µM) | 10 (≈ 26.2 µM) | 10 (≈ 26.2 µM) | 10 (≈ 26.2 µM) | 1 (≈ 2.62 µM) | 30 (≈ 78.6 µM) | 3 (≈ 7.86 µM) | 30 (≈ 78.6 µM) | 30 (≈ 78.6 µM) | 30 (≈ 78.6 µM) | 0.3 (≈ 0.786 µM) | 100 (≈ 262 µM) |  | 
5 | COc1cccc2cccnc12 | 4.99 |  |  |  |  |  |  |  |  |  |  |  |  |  |  |  |  |  |  |  | 
6 | Cc1cc(N2CCOCC2)nc2c(C)cc(Br)cc12 | 6.37 |  |  |  |  |  |  |  |  |  |  |  |  |  |  |  |  |  |  |  | 
7 | COc1cc(C)nc2c(OC)cc(Br)cc12 | 6.39 |  |  |  |  |  |  |  |  |  |  |  |  |  |  |  |  |  |  |  | 
8 | Cc1cc(N2CCOCC2)nc2c(C)cc(Cc3cnc(N)nc3N)cc12 |  | 3 (≈ 8.23 µM) | 0.3 (≈ 0.823 µM) | 10 (≈ 27.4 µM) | 100 (≈ 274 µM) | 10 (≈ 27.4 µM) | 3 (≈ 8.23 µM) | 10 (≈ 27.4 µM) | 30 (≈ 82.3 µM) | 3 (≈ 8.23 µM) | 30 (≈ 82.3 µM) | 0.3 (≈ 0.823 µM) | 30 (≈ 82.3 µM) | 1 (≈ 2.74 µM) | 30 (≈ 82.3 µM) | 30 (≈ 82.3 µM) | 30 (≈ 82.3 µM) | 0.3 (≈ 0.823 µM) | 100 (≈ 274 µM) | 410 | 
9 | Cc1cc(N2CCOCC2)nc2cc(Cc3cnc(N)nc3N)ccc12 |  | 10 (≈ 28.5 µM) | 30 (≈ 85.6 µM) | 100 (≈ 285 µM) | > 10 | 300 (≈ 856 µM) | > 100 | 300 (≈ 856 µM) | 300 (≈ 856 µM) | 3 (≈ 8.56 µM) | 300 (≈ 856 µM) | 3 (≈ 8.56 µM) | 1000 (≈ 2850 µM) | 10 (≈ 28.5 µM) | 10000 (≈ 28500 µM) | > 30 | 1000 (≈ 2850 µM) | 3 (≈ 8.56 µM) | > 100 | 16 | 
10 | COc1cc(C)nc2c(OC)cc(Cc3cnc(N)nc3N)cc12 |  | 1 (≈ 3.07 µM) | 1 (≈ 3.07 µM) | 3 (≈ 9.22 µM) | 3 (≈ 9.22 µM) | 10 (≈ 30.7 µM) | 10 (≈ 30.7 µM) | 3 (≈ 9.22 µM) | 3 (≈ 9.22 µM) | 3 (≈ 9.22 µM) | 10 (≈ 30.7 µM) | 1 (≈ 3.07 µM) | 3 (≈ 9.22 µM) | 0.3 (≈ 0.922 µM) | 10 (≈ 30.7 µM) | 10 (≈ 30.7 µM) | 3 (≈ 9.22 µM) | 0.3 (≈ 0.922 µM) | 3 (≈ 9.22 µM) | 49 | 
11 | Cc1cc(N(C)C)nc2c(C)cc(Cc3cnc(N)nc3N)cc12 |  | 1 (≈ 3.1 µM) | 1 (≈ 3.1 µM) | 10 (≈ 31 µM) | 10 (≈ 31 µM) | 3 (≈ 9.3 µM) | 30 (≈ 93 µM) | 3 (≈ 9.3 µM) | 10 (≈ 31 µM) | 3 (≈ 9.3 µM) | 10 (≈ 31 µM) | 1 (≈ 3.1 µM) | 10 (≈ 31 µM) | 3 (≈ 9.3 µM) | 3 (≈ 9.3 µM) | 10 (≈ 31 µM) | 10 (≈ 31 µM) | 1 (≈ 3.1 µM) | 10 (≈ 31 µM) | 280 | 
12 | COc1cc(Br)cc2c(N(C)C)cc(C)nc12 | 8.18 |  |  |  |  |  |  |  |  |  |  |  |  |  |  |  |  |  |  |  | 
13 | COc1cc(Cc2cnc(N)nc2N)cc2c(N(C)C)cc(C)nc12 |  | 10 (≈ 29.5 µM) | 30 (≈ 88.6 µM) | > 300 | > 300 | > 300 | 30 (≈ 88.6 µM) | 100 (≈ 295 µM) | > 10 | 100 (≈ 295 µM) | 300 (≈ 886 µM) | 100 (≈ 295 µM) | 100 (≈ 295 µM) | 10 (≈ 29.5 µM) | 100 (≈ 295 µM) | > 30 | 30 (≈ 88.6 µM) | 30 (≈ 88.6 µM) | > 100 | 70 | 
14 | Cc1cc(N(C)C)nc2ccc(Br)cc12 | 7.34 |  |  |  |  |  |  |  |  |  |  |  |  |  |  |  |  |  |  |  | 
15 | Brc1ccc2ncccc2c1 |  |  |  |  |  |  |  |  |  |  |  |  |  |  |  |  |  |  |  |  | pKa [5]: 3.91
16 | COc1cc(C)c2cc(Cc3cnc(N)nc3N)cc(C)c2n1 |  | 3 (≈ 9.7 µM) | 1 (≈ 3.23 µM) | 30 (≈ 97 µM) | 10 (≈ 32.3 µM) | 10 (≈ 32.3 µM) | 100 (≈ 323 µM) | 10 (≈ 32.3 µM) | 10 (≈ 32.3 µM) | 3 (≈ 9.7 µM) | 30 (≈ 97 µM) | 1 (≈ 3.23 µM) | 30 (≈ 97 µM) | 3 (≈ 9.7 µM) | 10 (≈ 32.3 µM) | 10 (≈ 32.3 µM) | 30 (≈ 97 µM) | 1 (≈ 3.23 µM) | 30 (≈ 97 µM) | 62 | 
17 | COc1cc(C)c2cc(Br)cc(C)c2n1 | 2.96 |  |  |  |  |  |  |  |  |  |  |  |  |  |  |  |  |  |  |  | 
18 | Nc1ccnc2ccccc12 [QUINOLIN-4-AMINE] |  |  |  |  |  |  |  |  |  |  |  |  |  |  |  |  |  |  |  |  | pKa [5]: 9.13
